The list is not random: actives were taken first. Their share in the collection is about 3.1%.
GPR7 antagonist = antagonists of human GPR7 (neuropeptides B/W receptor 1). P48145. inhibition, % at 4.4 µM. 290,000 tested, 1.1% active. AID 1861. GPR7-expressing cells, fluorescence antagonist assay; in the data active = inhibition above about 16%, passing the limit was not always enough;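 also: cells stimulated with the agonist NPW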
OX1R antag-1 = blocks the human orexin 1 receptor; O43613; OX1R-expressing cells, FRET antagonist read-out; inhibition, % at 6.6 µM; 330,000 tested, 1.8% active; AID 485270; in the data active = inhibition mostly above about 38%, no sharp cut-off; inactive = mostly below about 40%
Target sequence (O43613 whole entry, looked up): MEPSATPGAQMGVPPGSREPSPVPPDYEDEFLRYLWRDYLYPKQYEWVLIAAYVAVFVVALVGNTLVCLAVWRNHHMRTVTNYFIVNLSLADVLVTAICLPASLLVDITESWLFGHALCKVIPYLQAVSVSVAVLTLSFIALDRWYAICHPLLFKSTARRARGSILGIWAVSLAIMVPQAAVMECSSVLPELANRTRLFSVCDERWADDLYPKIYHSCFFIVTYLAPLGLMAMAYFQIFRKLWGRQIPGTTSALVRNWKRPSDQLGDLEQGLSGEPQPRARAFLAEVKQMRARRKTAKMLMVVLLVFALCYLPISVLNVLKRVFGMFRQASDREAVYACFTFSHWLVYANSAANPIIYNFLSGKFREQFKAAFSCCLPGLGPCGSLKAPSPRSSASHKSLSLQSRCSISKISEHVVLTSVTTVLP
CHO parental Ca = signal in parental CHO cells, OX1R antagonist counter-screen | parental CHO-K1, ATP-induced calcium, Fluo-8 fluorescence | inhibition, % at 5.6 µM | 330,000 tested, 0.63% active | AID 463079;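 active = inhibition above that plate's mean sample inhibition plus 3 SD, cut at about 26% in these data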
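Material: Parental CHO cells | Reagent: ATP | Compound dosing: Single nominal dose of 5.6 µM per compound | Detection: Intracellular calcium via Fluo-8 no-wash fluorescent dye | Read-out: % inhibition of ATP-induced calcium mobilization | Benchmarks: Low control ATP plus DMSO, high control DMSO only | Replicates: Singlicate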
OX1R antag-2 = blocks the human orexin 1 receptor; O43613; CHO/OX1R cells, Fluo-8 calcium fluorescence, orexin A; inhibition, % at 5 µM; 330,000 tested, 0.43% active; AID 434989;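 active = inhibition above its plate's threshold, mean inhibition of all tested compounds on the plate plus 3 SD, cut at about 37% in these data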
GalR3 antag = human GalR3 antagonism. O60755. HEK293 GalR3-CNG cAMP membrane potential fluorescence; galR3 body fused to GalR1 C-terminus. inhibition, % at 3 µM. 360,000 tested, 0.44% active. AID 651719;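 active = inhibition above the screen-wide average plus 3 SD, cut at about 13% in these data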;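 also: forskolin and galanin both at EC90 stimulate the cells; cAMP rise reported by CNG channel membrane potential dye signal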
Target sequence (O60755 1-299 limits assumed): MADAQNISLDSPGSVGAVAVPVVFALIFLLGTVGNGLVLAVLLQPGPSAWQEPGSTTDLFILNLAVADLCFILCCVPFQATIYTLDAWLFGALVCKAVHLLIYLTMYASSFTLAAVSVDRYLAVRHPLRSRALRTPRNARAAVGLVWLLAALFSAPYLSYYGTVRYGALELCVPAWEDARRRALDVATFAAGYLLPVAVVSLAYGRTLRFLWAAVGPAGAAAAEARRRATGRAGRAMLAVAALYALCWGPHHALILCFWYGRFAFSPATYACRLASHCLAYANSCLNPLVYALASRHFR
Each line names hits and unclear results; the compound was inactive in the other large screens.

CCn1c(O)c(N=NC(=O)c2ccc(CSc3nncn3C)cc2)c2ccccc21	OX1R antag-1 70
COc1ccc(OCCSc2nc(C)nc3ccccc23)cc1	none
COc1cccc(CNC(=O)CSc2nc3ccc(C)cc3[nH]2)c1	OX1R antag-1 42
CC1CCC(C(C)C)C(OC(=O)Cn2c(-c3ccc(F)cc3)[n+](C)c3ccccc32)C1 (stereo not given)	GPR7 antagonist 54.0
COc1ccc(CNC(=O)Nc2cc(C)cc(C)c2)cc1	none
COc1ccccc1NC(=O)c1nn(-c2ccccc2)ccc1=O	OX1R antag-1 71.0
O=C(COC(=O)c1cncc(Br)c1)NCC12CC3CC(CC(C3)C1)C2	none (no result: GPR7 antagonist, OX1R antag-1, CHO parental Ca, OX1R antag-2)
CC1=C/C(=C(/c2cc(C)c(O)c(Br)c2)c2ccccc2S(=O)(=O)O)C=C(Br)C1=O	OX1R antag-1 41
N#Cc1c(-c2ccco2)cc(-c2ccccn2)nc1N	OX1R antag-1 73
Cc1cccc2cc(C#N)c(NCCNS(=O)(=O)c3ccccc3)nc12	OX1R antag-1 58
O=C(Nc1ccc(Cl)cc1)N1CCC(c2nc(-c3ccccc3Cl)no2)CC1	CHO parental Ca 37
CCc1c(C)c2ccc(OCC(=O)NCC3CCC(C(=O)O)CC3)c(C)c2oc1=O (stereo not given)	none
Cc1ccc(Nc2ccc(NCc3ccccc3)nn2)cc1C	none
O=C(C1=COCCO1)N1CCN(S(=O)(=O)c2cccc(Br)c2)CC1	none (no result: GPR7 antagonist)
Cc1cc(-c2ccccc2)n[nH]1	none
CCn1nc(C)c(CNC(=O)CCc2nnc(-c3ccc(C(C)=O)s3)o2)c1C	OX1R antag-1 63
Cn1c(CSc2nc3ccccc3s2)nc2ccccc21	OX1R antag-1 40.8
COc1cc(C(=O)N/N=C/c2ccc3c(c2)c2ccccc2n3C)ccc1O	none (no result: OX1R antag-1, CHO parental Ca, OX1R antag-2)
Cc1cc(C(=O)N/N=C/c2c3ccccc3cc3ccccc23)n[nH]1	none
CCC(COC)NC(=O)c1ccc(OC)c(OC2CCN(C(C)=O)CC2)c1 (stereo not given)	none
O=C1NC[C@@H](CCCCN2C[C@H](Cc3ccc(O)cc3)N(CCc3ccc(O)cc3)C(=O)C2=O)N(CC2CCCCC2)C1=O	none (no result: GPR7 antagonist, OX1R antag-1, CHO parental Ca, OX1R antag-2)
Nc1ncnc2nc(SCCOc3ccc(Cl)cc3)[nH]c12	none
O=C(Nc1nccs1)c1ccc(-c2cccc([N+](=O)[O-])c2)o1	none
O=C(C(=O)N1CCC(CNC(=O)c2cccnc2Cl)CC1)c1cc2ccccc2o1	none (no result: GPR7 antagonist, OX1R antag-1, CHO parental Ca, OX1R antag-2)
O=C(Oc1ccc(Cl)cc1)N1CCOCC1	none
CCOc1ccccc1NS(=O)(=O)c1cccc2nsnc12	none
CC(C)(C)c1ccc(-n2nc(C#N)c(Cl)cc2=O)cc1	GPR7 antagonist 84.5 (no result: OX1R antag-1, CHO parental Ca, OX1R antag-2)
Cc1ccc(N=C2NC(=O)c3cc([N+](=O)[O-])ccc32)cc1	OX1R antag-1 56
COc1ccc(CCN2C(=O)c3ccccc3C2c2nnnn2C(C)C)cc1OC (stereo not given)	none (no result: GPR7 antagonist, OX1R antag-1, CHO parental Ca, OX1R antag-2)
CCCCNc1c(-c2ccc(OC)c(SC(C)CC)c2)nc2ccc(C)cn12 (stereo not given)	OX1R antag-1 60, CHO parental Ca 94, OX1R antag-2 87 (no result: GPR7 antagonist)
CN(Cc1cccs1)C(=O)Cn1cnc2cc([N+](=O)[O-])ccc2c1=O	OX1R antag-1 40
COc1ccc(-c2nc3c(c(SCC(=O)N4CCCC4)n2)COC(C)(C)C3)cc1	none
CC(=O)N1CCN(c2ccccc2NC(=O)COc2cc(C)ccc2C(C)C)CC1	GPR7 antagonist 21
Nc1nonc1-n1nnc(C(=O)N/N=C/c2cc(Br)cs2)c1-c1ccccc1	OX1R antag-1 51
Cc1nn(C)cc1NC(=O)Cn1nc(C(F)(F)F)cc1C1CC1	none
CCOCc1nc2nc(Cl)c(Cl)nc2[nH]1	none (no result: GPR7 antagonist, OX1R antag-1, CHO parental Ca, OX1R antag-2)
Cc1c(NC(=O)c2cc(-c3ccc(F)cc3)on2)c(=O)n(-c2ccccc2)n1C	none
CC(C)Cn1c(N)c(C(=O)COC(=O)CCc2nc3ccccc3s2)c(=O)n(C)c1=O	CHO parental Ca 34
NC1=C(Br)C(=O)c2ccccc2C1=O	OX1R antag-1 71.8
O=C(CC1CC2CCC1C2)N1CCN(S(=O)(=O)c2ccc(C(F)(F)F)cc2)CC1 (stereo not given)	none (no result: GPR7 antagonist, OX1R antag-1, CHO parental Ca, OX1R antag-2)
Cc1c(Br)ccc(NC(=O)c2ccccc2[N+](=O)[O-])c1C	none
CC1(C)CC[C@]2(C(=O)O)[C@H](O)C[C@]3(C)C(=CCC4[C@@]5(C)C[C@H](O)[C@H](O)[C@@](C)(CO)C5CC[C@]43C)[C@@H]2C1 (stereo not given in full)	CHO parental Ca 74 (no result: GPR7 antagonist)
Cn1ncc([N+](=O)[O-])c1C(=O)N/N=C/c1cccc([N+](=O)[O-])c1	OX1R antag-1 54
Cc1cccc(S(=O)(=O)c2c(N)n(Cc3ccco3)c3nc4ccccc4nc23)c1	none
Cc1ccc(C(=O)CSc2ccc(-c3ccccc3)nn2)cc1	none
CC(OC(=O)CCc1nc2ccccc2c(=O)[nH]1)C(=O)Nc1cccc(C(F)(F)F)c1 (stereo not given)	none (no result: GPR7 antagonist)
CCn1c(SCC(=O)NC2CCCc3ccccc32)nnc1-c1cccs1 (stereo not given)	OX1R antag-1 70
Oc1ccccc1-c1nnc(COc2ccccc2)o1	none
COc1ccc([C@H]2CC(=O)C=C(c3cccc(C(C)C)c3)C2)cc1OC	OX1R antag-2 48 (no result: GPR7 antagonist)
COc1ccc(Cc2nnc(NC(=O)C3CC(=O)N(CCc4ccc(F)cc4)C3)s2)cc1OC (stereo not given)	none
COC(=O)c1c(NC(=O)c2ccco2)sc(C)c1C	OX1R antag-1 59
COc1ccc(N(C)S(=O)(=O)c2cccc(C(=O)NC3CCCC(C)C3C)c2)cc1 (stereo not given)	none (no result: GPR7 antagonist)
COc1ccc(C(=O)N2CCCC(O)C2)cc1OC1CCN(C(C)C)CC1 (stereo not given)	none (no result: OX1R antag-1, CHO parental Ca, OX1R antag-2)
C[C@@H]1ON(C)[C@H]2C[C@H]3c4[nH]c5c(-c6ccccc6)cccc5c4CCN3C(=O)[C@@H]12	none (no result: GPR7 antagonist, OX1R antag-1, CHO parental Ca, OX1R antag-2)
COc1cccc(C(=O)NNc2c3ccccc3nc3ccccc23)c1	OX1R antag-1 42
CCn1c2ccccc2c2cc(CN3CCN(S(C)(=O)=O)CC3)ccc21	none
COc1ccc(N2CCn3c2nc2c3c(=O)n(CCCc3ccccc3)c(=O)n2C)c(OC)c1	CHO parental Ca 55
N#CCC(CNc1ncc(C(F)(F)F)cc1Cl)OC(=O)c1ccc(Cl)cc1Cl (stereo not given)	none
Cc1ccc(S(=O)(=O)Nc2ccc3nc(N)sc3c2)cc1	CHO parental Ca 34
CC(=O)Nc1ccc(S(=O)(=O)NC2=C(N3CCN(Cc4ccccc4)CC3)C(=O)c3ccccc3C2=O)cc1	none
CC(Oc1cccc(Cl)c1)C(=O)N1CCCN(C)CC1 (stereo not given)	none
CCOC(=O)NC1c2ccccc2Oc2ccccc21	CHO parental Ca 70.2
NC(=O)C(=O)N/N=C/c1c2ccccc2cc2ccccc12	OX1R antag-1 82.0
Cc1nc(C(=O)Nc2ccc(F)cc2)nn1-c1ccc([N+](=O)[O-])cc1	OX1R antag-1 55
Cc1sc2ncnc(N3CCN(S(=O)(=O)c4ccc(Br)cc4)CC3)c2c1C	none
N#CC1=C(N)NC(SCc2ccc(Br)cc2)=C(C#N)C12CCCCC2	CHO parental Ca 45
c1ccc(C[n+]2csc3ccccc32)cc1	CHO parental Ca 29

Screening data: PubChem, The Scripps Research Institute Molecular Screening Center
